# Measurements: publication PMC3049929 (Journal of medicinal chemistry, 2008)
# What was measured:
# [1] = tested on: P. falciparum 3D7 (chloroquine-sensitive); format: cell-based; conditions: Plasmodium falciparum, 3D7, Erythrocyte, 48 h, read-out: ED50 (nM) 3D7
# Method in brief: (§1)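 Parasites cultured in type A+ human erythrocytes (2% hematocrit) in RPMI-1640 with 20% heat-inactivated type A+ human plasma, under 5% CO2/5% O2/90% N2. Test compound in DMSO added to culture at 0.5% parasitemia and 0.5% hematocrit. Incubated 37 °C for 48 h, then [8-3H]hypoxanthine (0.3 µCi) added for a further 24 h. Cells harvested to filter mats and counted by β-scintillation. Uninfected-erythrocyte background subtracted; DMSO-only wells taken as 100% growth. ED50 from linear regression of incorporation vs concentration.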
# [2] = tested on: P. falciparum K1 (chloroquine-resistant, pyrimethamine-resistant); format: cell-based; conditions: Plasmodium falciparum, K1, Erythrocyte, 48 h, read-out: ED50 (nM) K1
# Method in brief: as §1
Structure (SMILES),IC50 [1] [nM],IC50 [2] [nM]
"Cn1cnc(S(=O)(=O)N(CC2CCN(c3ncccn3)CC2)CC(C)(C)N(Cc2cncn2C)c2ccc(C#N)cc2)c1 [3e, [N-{N-(2-Pyrimidinyl)-piperidin-4-ylmethyl}-N-{(4-cyanophenyl)(3-methyl-3H-imidazol-4-ylmethyl)amino}-2,2-dimethylethyl]-1-methyl-1H-imidazole-4-sulfonamide]",180,75
"Cn1cnc(S(=O)(=O)N(Cc2ccsc2)[C@@H]2CC[C@@H](N(Cc3cncn3C)c3ccc(C#N)cc3)C2)c1 (racemic) [9c, (±)-[N-(Thiophen-3-ylmethyl)-N-{trans-3-[(4-cyanophenyl)(3-methyl-3H-imidazol-4-ylmethyl)amino]cyclopentyl}]-1-methyl-1H-imidazole-4-sulfonamide]",1500,1200
"Cc1ccccc1CN([C@H]1CC[C@@H](N(Cc2cncn2C)c2ccc(C#N)cc2)C1)S(=O)(=O)c1cn(C)cn1 (racemic) [8b, (±)-[N-(2-Methylbenzyl)-N-{cis-3-[(4-cyanophenyl)(3-methyl-3H-imidazol-4-ylmethyl)amino]cyclopentyl}]-1-methyl-1H-imidazole-4-sulfonamide]",2400,2600
"Cc1ccccc1CN(CCCN(Cc1cncn1C)c1ccc(C#N)cc1)S(=O)(=O)c1cn(C)cn1 [2b, [N-(2-Methylbenzyl)-N-3-{(4-cyanophenyl)(3-methyl-3H-imidazol-4-ylmethyl)amino}propyl]-1-methyl-1H-imidazole-4-sulfonamide]",2900,2900
"Cn1cnc(S(=O)(=O)N(Cc2ccccc2)[C@@H]2CCC[C@@H]2N(Cc2cncn2C)c2ccc(C#N)cc2)c1 (racemic) [6a, (±)-[N-Benzyl-N-{cis-2-[(4-cyanophenyl)(3-methyl-3H-imidazol-4-ylmethyl)amino]cyclopentyl}]-1-methyl-1H-imidazole-4-sulfonamide]",> 5000,2400
"Cn1cnc(S(=O)(=O)N(CC2CCN(c3ncccn3)CC2)[C@H]2CCC[C@@H]2N(Cc2cncn2C)c2ccc(C#N)cc2)c1 (racemic) [7e, (±)-[N-{N-(2-Pyrimidinyl)-piperidin-4-ylmethyl}-N-{trans-2-[(4-cyanophenyl)(3-methyl-3H-imidazol-4-ylmethyl)amino]cyclopentyl}]-1-methyl-1H-imidazole-4-sulfonamide]",2600,750
"Cn1cnc(S(=O)(=O)N(CCCN(Cc2cncn2C)c2ccc(C#N)cc2)Cc2ccsc2)c1 [2c, [N-(Thiophen-3-ylmethyl)-N-3-{(4-cyanophenyl)(3-methyl-3H-imidazol-4-ylmethyl)amino}propyl]-1-methyl-1H-imidazole-4-sulfonamide]",2800,2200
"Cn1cnc(S(=O)(=O)N(CC2CCN(c3ncccn3)CC2)[C@H]2CC[C@@H](N(Cc3cncn3C)c3ccc(C#N)cc3)C2)c1 (racemic) [8e, (±)-[N-{N-(2-Pyrimidinyl)-piperidin-4-ylmethyl}-N-{cis-3-[(4-cyanophenyl)(3-methyl-3H-imidazol-4-ylmethyl)amino]cyclopentyl}]-1-methyl-1H-imidazole-4-sulfonamide]",600,720
"Cn1cnc(S(=O)(=O)N(CCCN(Cc2cncn2C)c2ccc(C#N)cc2)CC2CCN(C(=O)OC(C)(C)C)CC2)c1 [2d, [N-(N-tert-Butoxycarbonylpiperidin-4-ylmethyl)-N-3-{(4-cyanophenyl)(3-methyl-3H-imidazol-4-ylmethyl)amino}propyl]-1-methyl-1H-imidazole-4-sulfonamide]",330,190
"Cn1cnc(S(=O)(=O)N(CC2CCN(c3ncccn3)CC2)[C@@H]2CCC[C@@H]2N(Cc2cncn2C)c2ccc(C#N)cc2)c1 (racemic) [6e, (±)-[N-{N-(2-Pyrimidinyl)-piperidin-4-ylmethyl}-N-{cis-2-[(4-cyanophenyl)(3-methyl-3H-imidazol-4-ylmethyl)amino]cyclopentyl}]-1-methyl-1H-imidazole-4-sulfonamide]",3000,2500
"Cn1cnc(S(=O)(=O)N(Cc2ccccc2)[C@H]2CC[C@@H](N(Cc3cncn3C)c3ccc(C#N)cc3)C2)c1 (racemic) [8a, (±)-[N-Benzyl-N-{cis-3-[(4-cyanophenyl)(3-methyl-3H-imidazol-4-ylmethyl)amino]cyclopentyl}]-1-methyl-1H-imidazole-4-sulfonamide]",700,800
"Cn1cnc(S(=O)(=O)N(CC2CCN(C(=O)OC(C)(C)C)CC2)[C@H]2CC[C@@H](N(Cc3cncn3C)c3ccc(C#N)cc3)C2)c1 (racemic) [8d, (±)-[N-(N-tert-Butoxycarbonylpiperidin-4-ylmethyl)-N-{cis-3-[(4-cyanophenyl)-(3-methyl-3H-imidazol-4-ylmethyl)amino]cyclopentyl}]-1-methyl-1H-imidazole-4-sulfonamide]",300,
"Cn1cnc(S(=O)(=O)N(Cc2ccccc2)[C@H]2CC[C@H](N(Cc3cncn3C)c3ccc(C#N)cc3)CC2)c1 [11a, (±)-[N-Benzyl-N-{trans-4-[(4-cyanophenyl)(3-methyl-3H-imidazol-4-ylmethyl)amino]cyclohexyl}]-1-methyl-1H-imidazole-4-sulfonamide]",,1800
"Cn1cnc(S(=O)(=O)N(CCCN(Cc2cncn2C)c2ccc(C#N)cc2)Cc2ccccc2)c1 [2a, [N-Benzyl-N-3-{(4-cyanophenyl)(3-methyl-3H-imidazol-4-ylmethyl)amino}propyl]-1-methyl-1H-imidazole-4-sulfonamide]",3100,
"Cn1cnc(S(=O)(=O)N(CC2CCN(C(=O)OC(C)(C)C)CC2)[C@@H]2CC[C@@H](N(Cc3cncn3C)c3ccc(C#N)cc3)C2)c1 (racemic) [9d, (±)-[N-(N-tert-Butoxycarbonylpiperidin-4-ylmethyl)-N-{trans-3-[(4-cyanophenyl)(3-methyl-3H-imidazol-4-ylmethyl)amino]cyclopentyl}]-1-methyl-1H-imidazole-4-sulfonamide]",310,80
"Cn1cnc(S(=O)(=O)N(CCCN(Cc2cncn2C)c2ccc(C#N)cc2)CC2CCN(c3ncccn3)CC2)c1 [2e, [N-{N-(2-Pyrimidinyl)-piperidin-4-ylmethyl}-N-3-{(4-cyanophenyl)(3-methyl-3H-imidazol-4-ylmethyl)amino}propyl]-1-methyl-1H-imidazole-4-sulfonamide]",1300,
"Cn1cnc(S(=O)(=O)N(Cc2ccccc2)[C@@H]2CC[C@@H](N(Cc3cncn3C)c3ccc(C#N)cc3)C2)c1 (racemic) [9a, (±)-[N-Benzyl-N-{trans-3-[(4-cyanophenyl)(3-methyl-3H-imidazol-4-ylmethyl)amino]cyclopentyl}]-1-methyl-1H-imidazole-4-sulfonamide]",340,
"Cn1cnc(S(=O)(=O)N(CC2CCN(c3ncccn3)CC2)[C@@H]2CC[C@@H](N(Cc3cncn3C)c3ccc(C#N)cc3)C2)c1 (racemic) [9e, (±)-[N-{N-(2-Pyrimidinyl)-piperidin-4-ylmethyl}-N-{trans-3-[(4-cyanophenyl)(3-methyl-3H-imidazol-4-ylmethyl)amino]cyclopentyl}]-1-methyl-1H-imidazole-4-sulfonamide]",2600,1500
"Cc1ccccc1CN([C@@H]1CCC[C@@H]1N(Cc1cncn1C)c1ccc(C#N)cc1)S(=O)(=O)c1cn(C)cn1 (racemic) [6b, (±)-[N-(2-Methylbenzyl)-N-{cis-2-[(4-cyanophenyl)(3-methyl-3H-imidazol-4-ylmethyl)amino]cyclopentyl}]-1-methyl-1H-imidazole-4-sulfonamide]",2800,2800
"Cn1cnc(S(=O)(=O)N(Cc2ccccc2)CC(C)(C)N(Cc2cncn2C)c2ccc(C#N)cc2)c1 [3a, [N-Benzyl-N-{(4-cyanophenyl)(3-methyl-3H-imidazol-4-ylmethyl)amino}-2,2-dimethylethyl]-1-methyl-1H-imidazole-4-sulfonamide]",160,55
"Cn1cnc(S(=O)(=O)N(Cc2ccsc2)[C@@H]2CCC[C@@H]2N(Cc2cncn2C)c2ccc(C#N)cc2)c1 (racemic) [6c, (±)-[N-(Thiophen-3-ylmethyl)-N-{cis-2-[(4-cyanophenyl)(3-methyl-3H-imidazol-4-ylmethyl)amino]cyclopentyl}]-1-methyl-1H-imidazole-4-sulfonamide]",> 5000,4200
"Cc1ccccc1CN([C@H]1CCC[C@@H]1N(Cc1cncn1C)c1ccc(C#N)cc1)S(=O)(=O)c1cn(C)cn1 (racemic) [7b, (±)-[N-(2-Methylbenzyl)-N-{trans-2-[(4-cyanophenyl)(3-methyl-3H-imidazol-4-ylmethyl)amino]cyclopentyl}]-1-methyl-1H-imidazole-4-sulfonamide]",3000,3200
"Cc1ccccc1CN([C@@H]1CC[C@@H](N(Cc2cncn2C)c2ccc(C#N)cc2)C1)S(=O)(=O)c1cn(C)cn1 (racemic) [9b, (±)-[N-(2-Methylbenzyl)-N-{trans-3-[(4-cyanophenyl)(3-methyl-3H-imidazol-4-ylmethyl)amino]cyclopentyl}]-1-methyl-1H-imidazole-4-sulfonamide]",2400,2200
"Cn1cnc(S(=O)(=O)N(Cc2ccsc2)[C@H]2CC[C@@H](N(Cc3cncn3C)c3ccc(C#N)cc3)C2)c1 (racemic) [8c, (±)-[N-(Thiophen-3-ylmethyl)-N-{cis-3-[(4-cyanophenyl)(3-methyl-3H-imidazol-4-ylmethyl)amino]cyclopentyl}]-1-methyl-1H-imidazole-4-sulfonamide]",2400,2500
"Cn1cnc(S(=O)(=O)N(Cc2ccccc2)[C@H]2CCC[C@@H]2N(Cc2cncn2C)c2ccc(C#N)cc2)c1 (racemic) [7a, (±)-[N-Benzyl-N-{trans-2-[(4-cyanophenyl)(3-methyl-3H-imidazol-4-ylmethyl)amino]cyclopentyl}]-1-methyl-1H-imidazole-4-sulfonamide]",3100,
